Data published in ChEMBL document CHEMBL1148398, “Design, synthesis, and biological evaluation of thio-containing compounds with serum HDL-cholesterol-elevating properties” (2004).

Tests used:
[1] = test system: Rattus norvegicus; assay: Effect of compound on thyroxine levels in 5th group of normal chow-fed male rats after a dose of 20 mg/kg/day; assay type: functional, organism-based
How it was run: (§1)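 Male Sprague–Dawley CD rats, 60–80 g, on standard chow with reverse 12 h light/dark cycle. One oral gavage dose daily for 4 days, suspended in 1.3% Tween 80 and 0.25% CMC. Fasted overnight; sacrificed 24 h after the last dose. Serum TC on clinical analyzer, lipoproteins by FPLC with cholesterol per fraction, T4 on analyzer. Mean ± SEM, six rats per group.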

[2] = Effect on serum lipids in 1st group of normal chow-fed male rats after a dose of 1 mg/kg/day was evaluated as ratio of total plasma cholesterol levels to high-density lipoprotein cholesterol levels; assay type: functional
How it was run: (§2)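 Male Sprague–Dawley CD rats, 60–80 g, chow-fed, dosed by oral gavage daily for 4 days in 1.3% Tween 80/0.25% CMC. Fasted overnight, bled 24 h after the last dose. Serum total cholesterol by enzymatic reagent; HDL-C from cholesterol in FPLC fractions; TPC/HDL-C ratio calculated. Six per group, mean ± SEM.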

[3] = test system: Rattus norvegicus; assay: Effect of compound on alkaline phosphatase (ALKP) levels in 2nd group of normal chow-fed male rats after a dose of 2 mg/kg/day; assay type: functional, organism-based
How it was run: (§3)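 Male Sprague–Dawley CD rats (60–80 g) on standard chow under a reversed 12 h light/dark cycle. Compound was suspended in 1.3% Tween 80/0.25% CMC and given as a single daily oral gavage dose for 4 days. Rats were fasted overnight and killed 24 h after the last dose. Serum ALT, AST, ALKP and LDH were read on a clinical analyzer. Weight gain was start versus end weight. Mean ± SEM, n = 6.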

[4] = test system: Rattus norvegicus; assay: Effect of compound on lactic dehydrogenase (LDH) levels in 5th group of normal chow-fed male rats after a dose of 20 mg/kg/day; assay type: functional, organism-based
How it was run: (§4)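 Male Sprague–Dawley CD rats, 60–80 g, on chow with a reverse 12 h light/dark cycle. Given one oral gavage dose daily for 4 days, suspended in 1.3% Tween 80/0.25% CMC. Fasted overnight and sacrificed 24 h after the last dose for blood and liver. Serum liver enzymes read on a clinical analyzer. Six per group, mean ± SEM.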

[5] = test system: Rattus norvegicus; assay: Effect of compound on high-density lipoprotein cholesterol levels in 3rd group of normal chow-fed male rats after a dose of 5 mg/kg/day; assay type: functional, organism-based
[6] = test system: Rattus norvegicus; assay: Effect of compound on alkaline phosphatase (ALKP) levels in 7th group of normal chow-fed male rats after a dose of 100 mg/kg/day; assay type: functional, organism-based; how it was run: as §3
[7] = Effect on serum lipids in 4th group of cholesterol-fed male hamsters at 100 mg/kg/day after 14 days of treatment was evaluated as ratio of total cholesterol levels to high-density lipoprotein cholesterol levels; assay type: functional
How it was run: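 Male Syrian Golden hamsters on chow plus 0.25% cholesterol, 2 weeks before and during dosing. Oral gavage for 14 days in 2% Tween 80/saline. Fasted 4 h before sacrifice. Serum total cholesterol measured enzymatically; HDL-C from cholesterol in FPLC lipoprotein fractions; TC/HDL-C ratio calculated. Six per group, mean ± SEM.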

[8] = test system: Cricetinae gen. sp.; assay: Effect of compound on alanine aminotransferase (ALT) levels in 1st group of cholesterol-fed male hamsters at 3 mg/kg/day after 14 days of treatment; settings: Mesocricetus auratus
[9] = test system: Rattus norvegicus; assay: Effect of compound on lactic dehydrogenase (LDH) levels in 4th group of normal chow-fed male rats after a dose of 10 mg/kg/day; assay type: functional, organism-based; how it was run: as §4
[10] = test system: Cricetinae gen. sp.; assay: Effect of compound on aspartate aminotransferase (AST) levels in 4th group of cholesterol-fed male hamsters at 100 mg/kg/day after 14 days of treatment; settings: Mesocricetus auratus
[11] = test system: Rattus norvegicus; assay: Effect of compound on alkaline phosphatase (ALKP) levels in 6th group of normal chow-fed male rats after a dose of 50 mg/kg/day; assay type: functional, organism-based; how it was run: as §3
[12] = test system: Cricetinae gen. sp.; assay: Effect of compound on alkaline phosphatase (ALKP) levels in 3rd group of cholesterol-fed male hamsters at 30 mg/kg/day after 14 days of treatment; settings: Mesocricetus auratus
[13] = test system: Rattus norvegicus; assay: Effect of compound on high-density lipoprotein cholesterol levels in 6th group of normal chow-fed male rats after a dose of 50 mg/kg/day; assay type: functional, organism-based
[14] = test system: Mesocricetus auratus; assay: Effect of compound on gain in body weight in 3rd group of cholesterol-fed male hamsters at 30 mg/kg/day after 14 days of treatment
[15] = Effect on serum lipids in 6th group of normal chow-fed male rats after a dose of 50 mg/kg/day was evaluated as ratio of total plasma cholesterol levels to high-density lipoprotein cholesterol levels; assay type: functional; how it was run: as §2
[16] = test system: Rattus norvegicus; assay: Effect of compound on lactic dehydrogenase (LDH) levels in 2nd group of normal chow-fed male rats after a dose of 2 mg/kg/day; assay type: functional, organism-based; how it was run: as §3
[17] = test system: Rattus norvegicus; assay: Effect of compound on total plasma cholesterol levels in 2nd group of normal chow-fed male rats after a dose of 2 mg/kg/day; assay type: functional, organism-based; how it was run: as §1
[18] = test system: Cricetinae gen. sp.; assay: Effect of compound on very low-density lipoprotein cholesterol levels in 1st group of cholesterol-fed male hamsters at 3 mg/kg/day after 14 days of treatment; settings: Mesocricetus auratus
[19] = test system: Rattus norvegicus; assay: Effect of compound on triglyceride levels in 6th group of normal chow-fed male rats after a dose of 50 mg/kg/day; assay type: functional, organism-based
How it was run: (§5)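 Male Sprague–Dawley CD rats (60–80 g) on Purina 5001 chow with a reverse 12 h light/dark cycle. Dosed once daily by oral gavage for 4 days, suspended in 1.3% Tween 80 / 0.25% CMC. Fasted overnight and bled 24 h after the last dose. Serum TC and glycerol-blanked TG measured enzymatically; VLDL-C by FPLC fractionation with cholesterol assay. n=6, mean ± SEM.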

[20] = test system: Cricetinae gen. sp.; assay: Effect of compound on high-density lipoprotein cholesterol levels in 2nd group of cholesterol-fed male hamsters at 10 mg/kg/day after 14 days of treatment; assay type: functional, organism-based
[21] = test system: Cricetinae gen. sp.; assay: Effect of compound on alanine aminotransferase (ALT) levels in 2nd group of cholesterol-fed male hamsters at 10 mg/kg/day after 14 days of treatment; settings: Mesocricetus auratus
[22] = test system: Rattus norvegicus; assay: Effect of compound on very low-density lipoprotein cholesterol levels in 1st group of normal chow-fed male rats after a dose of 1 mg/kg/day; assay type: functional, organism-based; how it was run: as §5
[23] = test system: Rattus norvegicus; assay: Effect of compound on total plasma cholesterol levels in 5th group of normal chow-fed male rats after a dose of 20 mg/kg/day; assay type: functional, organism-based; how it was run: as §5
[24] = test system: Cricetinae gen. sp.; assay: Effect of compound on high-density lipoprotein cholesterol levels in 3rd group of cholesterol-fed male hamsters at 30 mg/kg/day after 14 days of treatment; assay type: functional, organism-based
[25] = test system: Rattus norvegicus; assay: Effect of compound on aspartate aminotransferase (AST) levels in 1st group of normal chow-fed male rats after a dose of 1 mg/kg/day; assay type: functional, organism-based; how it was run: as §3
[26] = test system: Rattus norvegicus; assay: Effect of compound on thyroxine levels in 6th group of normal chow-fed male rats after a dose of 50 mg/kg/day; assay type: functional, organism-based; how it was run: as §1

Compound: CCN1CC(=O)N(c2cc(Cl)ccc2C)C1=S
- Serum level [1]: 4.05 µg/dL
- Ratio [2]: 1.45
- Level [3]: 373 U l-1
- Level [4]: 1140 U l-1
- Serum level [5]: 45 mg/dL
- Level [6]: 382 U l-1
- Ratio [7]: 1.95
- Level [8]: 182 U l-1
- Level [9]: 553 U l-1
- Level [10]: 424 U l-1
- Level [11]: 330 U l-1
- Level [12]: 136 U l-1
- Serum level [13]: 61 mg/dL
- Body weight [14]: 8.2 g
- Ratio [15]: 2.03
- Level [16]: 692 U l-1
- Serum level [17]: 56 mg/dL
- Serum level [18]: 115 mg/dL
- Serum level [19]: 14 mg/dL
- Serum level [20]: 133 mg/dL
- Level [21]: 134 U l-1
- Serum level [22]: 4.3 mg/dL
- Serum level [23]: 84 mg/dL
- Serum level [24]: 156 mg/dL
- Level [25]: 216 U l-1
- Serum level [26]: 3.47 µg/dL
